Assay [1] can be described thus: Ratio of alpha-tocopherol EC50 to compound EC50 for reduction of K3FeCN6. Type of assay: functional.
Assay [2] can be described thus: Ratio of ascorbic acid acid EC50 to compound EC50 for reduction of K3FeCN6.
The test system of assay [3] is Radical scavenging activity. In words: Antioxidant activity assessed as DPPH radical scavenging activity incubated for 20 mins under dark condition by spectrophotometric analysis. Type of assay: functional.
Assay [4] concerns Radical scavenging activity. In words: Antioxidant activity assessed as DPPH radical scavenging activity at 5 to 500 uM incubated for 20 mins under dark condition by spectrophotometric analysis. The class given is functional.
Assay [5] in a line: Antioxidant activity assessed as peroxyl radical scavenging activity at 8 uM to 1 mM by fluorescence assay relative to trolox. Type of assay: functional. The method, boiled down: (§1)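 ORAC assay: peroxyl radicals were generated by AAPH, and oxidation of fluorescein was measured. Results are expressed as Trolox equivalents, calculated from concentrations within the linear part of the calibration curve. Values are mean ± standard deviation, n = 3.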

The nature of assay [6]: Antioxidant activity assessed as trolox equivalents of peroxyl radical scavenging activity by fluorescence assay. Type of assay: functional. The method, boiled down: as §1
Assay [7] is described as follows: Antioxidant activity assessed as hydroxyl radical scavenging activity at 8 uM to 1 mM by fluorescence assay relative to gallic acid. The class given is functional. The method, boiled down: (§2)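 HORAC assay: hydroxyl radicals were generated from hydrogen peroxide by Fenton reaction, and oxidation of fluorescein was measured. Results are expressed as gallic acid equivalents, calculated from concentrations within the linear part of the calibration curve. Values are mean ± standard deviation, n = 3.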

A short description of assay [8]: Antioxidant activity assessed as reduction of K3FeCN6 by spectrophotometric analysis in presence of FeCl3. Type of assay: functional. Summed up: (§3)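 Reducing power: reduction of K3FeCN6 in the presence of FeCl3, read as absorbance of the ferric-ferrous complex. Response was linear over 1–100 μM, and the regression equation from that range gave EC50. Values are mean ± standard deviation, n = 3.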

The nature of assay [9]: Antioxidant activity assessed as reduction of K3FeCN6 at 1 to 500 uM by spectrophotometric analysis in presence of FeCl3. The class given is functional. Summed up: as §3
Assay [10] can be described thus: Antioxidant activity assessed as gallic acid equivalents of hydroxyl radical scavenging activity by fluorescence assay. Type of assay: functional. Summed up:
as §2

The source made the active and inactive calls. No cut-off for these calls is given here.

In the case of `COc1cc(C[C@@H](CO[C@@H]2O[C@H](CO)[C@@H](O)[C@H](O)[C@H]2O)[C@H](CO[C@@H]2O[C@H](CO)[C@@H](O)[C@H](O)[C@H]2O)Cc2ccc(O)c(OC)c2)ccc1O`, the Ratio EC50 in [1] and in assay [2] was 3 throughout. Also, the EC50 came out at 124 µM in assay [3] and 332 µM in assay [8]. The outcome in assay [4] and in assay [9] was Active. The fold change (FC) in [5] and in assay [7] was 2 in each case. The values for the Activity in assay [6] and in [8] were 2.2 equiv and “Dose-dependent effect”, respectively.

`COc1cc(C[C@H](CO[C@@H]2O[C@H](CO)[C@@H](O)[C@H](O)[C@H]2O)[C@@H](CO[C@@H]2O[C@H](CO)[C@@H](O)[C@H](O)[C@H]2O)Cc2ccc(O)c(OC)c2)ccc1O` (stereo in doubt; form 1): the outcome in [4] and in [9] was Active. For the same molecule, the fold change (FC) in [5] came out at 2. Besides, the values for the Activity in [6], in [10] and in assay [8] were 2.55 equiv, 3.68 equiv and “Dose-dependent effect”, respectively.

As to `COc1cc(C[C@H](CO[C@@H]2O[C@H](CO)[C@@H](O)[C@H](O)[C@H]2O)[C@@H](CO[C@@H]2O[C@H](CO)[C@@H](O)[C@H](O)[C@H]2O)Cc2ccc(O)c(OC)c2)ccc1O` (stereo in doubt; form 1) [(+)-SECOISOLARICIRESINOLDIGLUCOSIDE], the EC50 in [3] was 83.9 µM; in assay [8] it was 275 µM.

For the molecule `COc1cc(C[C@H](CO[C@@H]2O[C@H](CO)[C@@H](O)[C@H](O)[C@H]2O)[C@@H](CO[C@@H]2O[C@H](CO)[C@@H](O)[C@H](O)[C@H]2O)Cc2ccc(O)c(OC)c2)ccc1O` (stereo in doubt; form 2), the Ratio EC50 in assay [1] and in assay [2] was 3 each time. In addition, the outcome in assay [4] and in [9] was Active. For the same molecule, the fold change (FC) in assay [5] and in assay [7] was 2 in each case. The values for the Activity in [6] and in assay [8] were 3.03 equiv and “Dose-dependent effect”, respectively.

For the molecule `COc1cc(C[C@H](CO[C@@H]2O[C@H](CO)[C@@H](O)[C@H](O)[C@H]2O)[C@@H](CO[C@@H]2O[C@H](CO)[C@@H](O)[C@H](O)[C@H]2O)Cc2ccc(O)c(OC)c2)ccc1O` (stereo in doubt; form 2) [(+)-SECOISOLARICIRESINOLDIGLUCOSIDE], the EC50 in assay [3] amounted to 158 µM; in [8], 292 µM.

For the molecule `Cc1c(C)c2c(c(C)c1O)CC[C@@](C)(CCC[C@H](C)CCC[C@H](C)CCCC(C)C)O2` [ALPHA-TOCOPHEROL], the EC50 in [3] is 133 µM; in [8] it was 945 µM. Further, the result in assay [4] and in assay [9] was Active.

With `O=C1O[C@H]([C@@H](O)CO)C(O)=C1O` [ASCORBIC ACID], the EC50 was 440 µM in [3] and 1130 µM in assay [8]. Moreover, the outcome in assay [4] and in assay [9] was Active.

The values above are taken from ChEMBL document CHEMBL2424630, “Synthesis and antioxidant evaluation of (S,S)- and (R,R)-secoisolariciresinol diglucosides (SDGs)” (Bioorg Med Chem Lett, 2013).
